Shown are actives, neighbours in structure and some others; about 2.3% of the full set was active somewhere.
Glyco luc inh: blocks N-linked glycosylation in D54 reporter cells; D54 ERlucT glycosylation luciferase reporter, 24 h; percent of 100 nM tunicamycin response; reporter increase, % at 12.5 µM; 360,000 tested, 0.23% active;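 active means mean luciferase reporter signal, scaled so untreated is 0 and the glycosylation-blocking control 100, at or above a set limit in every replicate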;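 further: luciferase carries N-glycosylation sites so blocking glycosylation raises the light; 0% = median of neutral control wells and 100% = median of 100 nM tunicamycin wells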
HIV Env fusion: inhibitors of HIV Env-mediated cell fusion. HeLa-JRFL Env/CEM21 cell fusion, luciferase. inhibition, % at 12.3 µM. 360,000 tested, 1.1% active. AID 651610;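 active means mean replicate inhibition score of at least 50 and every replicate individually at or above 50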;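 further: 0% = plate neutral controls and 100% = maraviroc near 300 nM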
PAX8 inh HTS: inhibitors of PAX8 transcriptional activity in RMG-I cells. RMG-I TPO-luciferase reporter, SteadyGlo, 24 h. inhibition, % at 12.6 µM. 360,000 tested, 1.2% active;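 active means mean replicate inhibition at least 60% with every replicate also reaching 60%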;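 further: luciferase light reporting Pax8 driven TPO promoter activity; plate controls were median of neutral control wells for no effect and mitoxantrone controls for full effect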
Rtt109 Vps75: inhibitors of Candida albicans Rtt109/Vps75 histone acetyltransferase; Q5AAJ8; AID 540336; purified Rtt109/Vps75, ThioGlo CoA-SH fluorescence, 4 h; 330,000 tested, 0.16% active; inhibition, % at 34.9 µM;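 active means inhibition of at least 50% in every replicate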
Target sequence (Q5AAJ8 whole entry, looked up): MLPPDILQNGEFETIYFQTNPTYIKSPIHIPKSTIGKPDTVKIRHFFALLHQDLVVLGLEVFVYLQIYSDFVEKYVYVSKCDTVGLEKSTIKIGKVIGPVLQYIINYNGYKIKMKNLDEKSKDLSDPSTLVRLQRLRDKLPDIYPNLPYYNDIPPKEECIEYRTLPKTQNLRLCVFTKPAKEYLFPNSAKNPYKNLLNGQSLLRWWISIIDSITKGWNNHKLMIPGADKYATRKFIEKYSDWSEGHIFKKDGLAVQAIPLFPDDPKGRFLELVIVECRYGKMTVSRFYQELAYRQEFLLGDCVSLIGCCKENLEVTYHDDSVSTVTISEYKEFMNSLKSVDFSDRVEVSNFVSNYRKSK
PfHsp90 set2: inhibits growth of yeast expressing Plasmodium falciparum Hsp90 | S. cerevisiae expressing PfHsp90, BacTiter-Glo ATP, 48 h; yeast lacking PDR1 and PDR3 efflux regulators | inhibition, % at 9.4 µM | 310,000 tested, 0.32% active;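 active means every replicate shows inhibition above about 80%, whatever the replicate mean, limit read from the data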;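 further: 0% = DMSO neutral controls and 100% = 20 µM radicicol positive controls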
Arr AP2 block: inhibitors of human beta-arrestin and AP2 interaction | FITC-arrestin peptide / GST-AP2 beads, flow cytometry; AP2 beta2 appendage carries R879A mutation | inhibition, % at 10 µM | 340,000 tested, 0.31% active | AID 504490;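 active means inhibition above a set limit, near 3 SD of compounds lacking own fluorescence, cut at about 54% in these data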;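 further: plate controls were DMSO wells for no effect and 5 µM unlabelled arrestin peptide for full effect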
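system = GST-tagged AP2 beta2-adaptin appendage (R879A) on 4 µm glutathione beads | reagent = FITC-labelled arrestin peptide probe, 50 nM final | schedule = compound with beads 12 min RT, then probe 1 h RT | signal = HyperCyt-sampled flow cytometry, FL1 channel, ex 488/em 535 nm | read-out = percent response from loss of bead-bound FITC fluorescence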
Starred values were filed as active, the others as inactive; . = no result shown; ! = a repeat was not active; [ ] = remark or other dose.

SMILES	Glyco luc inh	HIV Env fusion	PAX8 inh HTS	Rtt109 Vps75	PfHsp90 set2	Arr AP2 block
COc1cccc2sc3cc(C#Cc4ccccn4)ccc3c(=O)c12	0	-25	-45	17	-29	14
C[C@H](CO)N1C[C@H](C)[C@H](CN(C)S(=O)(=O)c2ccc(Cl)cc2)Oc2ccc(NC(=O)Nc3ccc4c(c3)OCO4)cc2CC1=O	.	-206[16.7 µM]	.	.	.	.
COC(=O)c1cn(CCNC(=O)Nc2ccccc2)nn1	.	10[16.7 µM]	1	.	.	.
CCCN(C)C[C@@H]1Oc2ncc(-c3ccccc3)cc2C(=O)N([C@@H](C)CO)C[C@H]1C	.	-28[16.7 µM]	12	.	.	.
CC(=O)c1sc2c(c1OC(=O)c1ccccc1)c(=O)n(-c1ccccc1)c(=S)n2-c1ccccc1	-19	62*	10	5	-11	35
NC(=S)c1ccc(OCCCc2ccccc2)cc1	-2	70*	-224	.	.	.
COc1ccccc1CNC(=O)COC(=O)Cc1c(F)cccc1Cl	0	-7	66*	3	9	22
C/C(=N\Nc1nc2ccccc2[nH]1)c1cc2ccccc2o1	-4	-277	.	9	9	34
CN(C)CC(=O)N1CC2(C1)[C@@H](c1ccccc1)[C@@H](CO)N2C(=O)C1CC1	.	.	-24	.	.	.
COc1ccc(S(=O)(=O)N(C)C[C@H]2Oc3c(NC(=O)Nc4ccc5c(c4)OCO5)cccc3C(=O)N([C@@H](C)CO)C[C@H]2C)cc1	.	-11[16.7 µM]	.	.	.	.
CCCCC(=O)NC(c1ccc(Cl)cc1)c1ccc2cccnc2c1O (centres undefined)	-13	-26	73*	3	114*	1
CC(C)NC(=O)Nc1ccc2c(c1)C(=O)N([C@H](C)CO)C[C@H](C)[C@@H](CN(C)C(=O)Nc1ccc(C(F)(F)F)cc1)OCCCC[C@H](C)O2	.	44[16.7 µM]	43	.	.	.
Cc1ccc(C)c(OCC(O)CN2CCC(Cc3ccccc3)CC2)c1 (centres undefined)	3	55*	6	5	-13	-14
COc1cccc(-c2ccc(C3[C@@H]4CN(Cc5cccc(F)c5)C[C@H]3N4)cc2)c1 (some centres undefined)	.	.	75*!	.	.	.
C[C@H]1CN([C@@H](C)CO)C(=O)c2cc(C#CC3CCCC3)cnc2O[C@@H]1CN(C)C(=O)C1CCCCC1	.	22[16.7 µM]	1	.	.	.
Cn1c(=O)cc(SCC(=O)NCCC2=CCCCC2)c2ccc(Cl)cc21	3	.	.	3	-10	31
C[C@H]1CN([C@@H](C)CO)S(=O)(=O)c2ccc(-c3ccc(C#N)cc3)cc2O[C@@H]1CN(C)Cc1cccc(F)c1	.	3[16.7 µM]	76*	.	.	.
CCC(=O)N(C)C[C@@H]1Oc2cc(-c3ccccc3OC)ccc2S(=O)(=O)N([C@H](C)CO)C[C@@H]1C	.	-16[16.7 µM]	4	.	.	.
CC(C)NC(=O)Nc1ccc2c(c1)C(=O)N([C@@H](C)CO)C[C@@H](C)[C@@H](CN(C)C(=O)Nc1ccc(C(F)(F)F)cc1)OCCCC[C@@H](C)O2	.	79*[16.7 µM]	12	.	.	.
Cc1ccc2oc(C(=O)NCc3ncc(C)[nH]3)c(C)c2c1	29*	13	-3	-1	5	-9
O=C(N/N=C/c1cccnc1)c1cc(-c2ccccc2OCc2ccccc2)n[nH]1	41*	17	35	-41	-5	4
CN1CCN(C(=O)C[C@@H]2CC[C@H]3[C@@H](COC[C@@H](O)CN3CC3CC3)O2)CC1	.	.	-24	.	.	.
CCCC(=O)Nc1ccc2c(c1)C(=O)N(C)[C@H]1CC[C@@H](CC(=O)N3CCCCC3)O[C@H]1CO2	.	.	-11	.	.	.
C[C@@H]1CN([C@@H](C)CO)C(=O)c2cc(NC(=O)Nc3ccc(F)cc3)ccc2O[C@@H](C)CCCCO[C@@H]1CN(C)Cc1ccccc1	.	-21[16.7 µM]	2	.	.	.
C(#Cc1ccccc1)C[N+]1(CC#Cc2cccc3ccccc23)CCCC1	2	33	63*	.	-1	0
COc1cccc(-c2ccc([C@@H]3[C@@H](CO)N4C(=O)CN(C(=O)C5CCOCC5)C[C@@H]34)cc2)c1	.	.	-5	.	.	.
CN1C(=O)c2cc(NC(=O)C3CC3)ccc2OC[C@H]2O[C@H](CC(=O)NCc3ccccc3F)CC[C@H]21	.	-21[16.7 µM]	-4	.	.	.
CCCCn1c(SCC(=O)Nc2cc(C(F)(F)F)cc(C(F)(F)F)c2)nnc1C(CC)N(C)C (centres undefined)	28*	.	45	10	10	7
C[C@H](CO)N1C[C@H](C)[C@H](CN(C)S(=O)(=O)c2ccc(F)cc2)Oc2ccc(NC(=O)Cc3cn(C)c4ccccc34)cc2CC1=O	.	56*[16.7 µM]	-1	.	.	.

Screening results as filed in PubChem.
